# Assay results published in ChEMBL document CHEMBL2331178, “Novel pyridinone derivatives as non-nucleoside reverse transcriptase inhibitors (NNRTIs) with high potency against NNRTI-resistant HIV-1 strains” (J Med Chem, 2013).
# How the values were obtained:
# [1] = target: Human immunodeficiency virus type 1 reverse transcriptase (Human immunodeficiency virus 1, UniProt Q72547); assay: Inhibition of HIV1 reverse transcriptase after 1 hr by colorimetric assay
# Outline: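 Purified recombinant wild-type RT with poly(rA)/oligo(dT)16 template-primer and serial inhibitor concentrations. Incubated 1 h at 37 °C. Incorporated biotin detected with streptavidin-alkaline phosphatase and PNPP (30 min, 37 °C), read colorimetrically.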
# [2] = target: Human immunodeficiency virus type 1 reverse transcriptase (Human immunodeficiency virus 1) (UniProt Q72547); assay: Ratio of nevirapine IC50 to compound IC50 for HIV1 reverse transcriptase
# [3] = test system: Human immunodeficiency virus 1; assay: Antiviral activity against NNRTI-resistant Human immunodeficiency virus 1 harboring reverse transcriptase Y181C mutation infected in human MT4 cells assessed decrease in p24 level after 7 days by ELISA; assay type: functional, organism-based; conditions: Human immunodeficiency virus 1, MT4, 168 h
# Outline: (§1)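 MT4 cells (4×10^4/well) were infected with 200 TCID50 HIV-1 and held 2 h at 37 °C, then serially diluted compound was added. […] The K103N and Y181C viruses came from transfecting RT-mutant plasmids into 293T/17 cells.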
# [4] = target: Human immunodeficiency virus type 1 reverse transcriptase (Human immunodeficiency virus 1) (UniProt Q72547); assay: Ratio of TNK651 IC50 to compound IC50 for HIV1 reverse transcriptase
# [5] = Selectivity index, ratio of CC50 for human MT4 cells to EC50 for Human immunodeficiency virus 1 SF33 infected in human MT4 cells; assay type: toxicity, cell-based; conditions: read-out: Ratio CC50/EC50
# [6] = Selectivity index, ratio of CC50 for human TZM-bl cells to EC50 for Human immunodeficiency virus 1 SF33 infected in human TZM-bl cells; assay type: toxicity, cell-based; conditions: read-out: Ratio CC50/EC50
# [7] = test system: Human immunodeficiency virus 1; assay: Antiviral activity against NNRTI-resistant Human immunodeficiency virus 1 harboring reverse transcriptase K103N mutation infected in human TZM-bl cells assessed decrease in p24 level after 7 days by ELISA; assay type: functional, organism-based; conditions: Human immunodeficiency virus 1, TZM-bl, 168 h
# [8] = test system: Human immunodeficiency virus 1; assay: Antiviral activity against NNRTI-resistant Human immunodeficiency virus 1 A17 double mutant infected in human MT4 cells assessed decrease in p24 level after 7 days by ELISA; assay type: functional, organism-based; conditions: Human immunodeficiency virus 1, A17, MT4, 168 h; outline: as §1
# [9] = Selectivity index, ratio of CC50 for human TZM-bl cells to EC50 for Human immunodeficiency virus 1 A17 infected in human TZM-bl cells; assay type: toxicity, cell-based; conditions: read-out: Ratio CC50/EC50
# [10] = test system: Human immunodeficiency virus 1; assay: Antiviral activity against NNRTI-resistant Human immunodeficiency virus 1 harboring reverse transcriptase K103N mutation infected in human MT4 cells assessed decrease in p24 level after 7 days by ELISA; assay type: functional, organism-based; conditions: Human immunodeficiency virus 1, MT4, 168 h; outline: as §1
# [11] = test system: Human immunodeficiency virus 1; assay: Antiviral activity against NNRTI-resistant Human immunodeficiency virus 1 harboring reverse transcriptase Y181C mutation infected in human TZM-bl cells assessed decrease in p24 level after 7 days by ELISA; assay type: functional, organism-based; conditions: Human immunodeficiency virus 1, TZM-bl, 168 h
# [12] = test system: Human immunodeficiency virus 1; assay: Antiviral activity against NNRTI-resistant Human immunodeficiency virus 1 A17 double mutant infected in human TZM-bl cells assessed decrease in p24 level after 7 days by ELISA; assay type: functional, organism-based; conditions: Human immunodeficiency virus 1, A17, TZM-bl, 168 h
# [13] = test system: Human immunodeficiency virus 1; assay: Antiviral activity against Human immunodeficiency virus 1 SF33 infected in human MT4 cells assessed decrease in p24 level after 7 days by ELISA; assay type: functional, organism-based; conditions: Human immunodeficiency virus 1, SF33, MT4, 168 h
# Outline: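 MT4 cells (4×10^4/well) infected with 200 TCID50 of HIV-1 for 2 h at 37 °C, then serial dilutions of compound added. After 7 days at 37 °C, p24 measured in a commercial ELISA.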
# [14] = test system: Human immunodeficiency virus 1; assay: Antiviral activity against Human immunodeficiency virus 1 SF33 infected in human TZM-bl cells assessed decrease in p24 level after 7 days by ELISA; assay type: functional, organism-based; conditions: Human immunodeficiency virus 1, SF33, TZM-bl, 168 h
# [15] = Selectivity index, ratio of CC50 for human MT4 cells to EC50 for Human immunodeficiency virus 1 A17 infected in human MT4 cells; assay type: toxicity, cell-based; conditions: read-out: Ratio CC50/EC50
# [16] = Cytotoxicity against human TZM-bl cells; assay type: cell-based
# [17] = Cytotoxicity against human MT4 cells after 3 days by XTT assay; assay type: cell-based
# Outline: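 Graded compound concentrations added to MT4 cells (5×10^4/well) for 3 days at 37 °C. CCK-8 reagent then added for 4 h at 37 °C to develop the XTT formazan product, and absorbance read at 450 nm. CC50 derived from percent cytotoxicity.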
Compound,IC50 [1] [nM],selectivity ratio [5],selectivity ratio [6],EC50 [8] [nM],selectivity ratio [9],EC50 [12] [nM],EC50 [13] [nM],EC50 [14] [nM],selectivity ratio [15],CC50 [16] [nM],CC50 at 72 h [17] [nM],other results
CCOC(=O)c1c(OC2CC(C)CC(C)(C)C2)cc(Cc2ccccc2)[nH]c1=O (mixture of isomers),> 100000,–,–,–,–,–,–,–,–,–,–,–
CC1CCCCC1Oc1cc(Cc2ccccc2)[nH]c(=O)c1 (mixture of isomers),59300,–,–,–,–,–,–,–,–,–,–,–
CCOC(=O)c1c(OC2C(C)CCCC2C)cc(Cc2ccccc2)[nH]c1=O (mixture of isomers),37100,–,–,–,–,–,–,–,–,–,–,–
CC(C)c1c(O[C@H]2CCCC[C@@H]2C)cc(CCc2ccccc2)[nH]c1=O (racemic),3,> 75000,> 33300,90,2160,139,4,9,> 3330,> 300000,> 300000,Ratio IC50 [2]: 1480; EC50 [3]: 190 nM; Ratio IC50 [4]: 29; EC50 [7]: 75 nM; EC50 [10]: 18 nM; EC50 [11]: 63 nM
CCOC(=O)c1c(OC2CCCC2)cc(Cc2ccccc2)[nH]c1=O,> 100000,–,–,–,–,–,–,–,–,–,–,–
CCOC(=O)c1c(OC2CC(C)CC(C)C2)cc(Cc2ccccc2)[nH]c1=O (mixture of isomers),73500,–,–,–,–,–,–,–,–,–,–,–
CC1CCCCC1Oc1cc(CCc2ccccc2)[nH]c(=O)c1I (mixture of isomers),150,> 17600,> 5660,281,307,978,17,53,> 1070,> 300000,> 300000,EC50 [3]: 170 nM; EC50 [7]: 100 nM; EC50 [10]: 17 nM; EC50 [11]: 296 nM
CCOC(=O)c1c(OC2CCCCCC2)cc(Cc2ccccc2)[nH]c1=O,> 100000,–,–,–,–,–,–,–,–,–,–,–
CCOC(=O)c1c(OC2CCCCC2)cc(Cc2ccccc2)[nH]c1=O,81000,–,–,–,–,–,–,–,–,–,–,–
CCOC(=O)c1c(OC2CCCCC2C)cc(Cc2ccccc2)[nH]c1=O (mixture of isomers),5290,–,–,–,–,–,–,–,–,–,–,–
Cc1ccnc2c1NC(=O)c1cccnc1N2C1CC1 [NEVIRAPINE],–,–,–,> 10000,–,> 10000,–,190,–,204000,–,EC50 [3]: > 10000 nM; EC50 [7]: > 10000 nM; EC50 [10]: > 10000 nM; EC50 [11]: > 10000 nM
CC1CCCCC1Oc1cc(Cc2ccccc2)[nH]c(=O)c1Br (mixture of isomers),1210,–,–,–,–,–,–,–,–,–,–,–
CCOC(=O)c1c(OC2CCCC(C)C2)cc(Cc2ccccc2)[nH]c1=O (mixture of isomers),19800,–,–,–,–,–,–,–,–,–,–,–
CC(C)c1c(OC2CCCCC2C)cc(Cc2ccc(Cl)cc2)[nH]c1=O (mixture of isomers),160,8400,4720,10400,< 10,> 10000,10,23,8,109000,84000,–
CC(C)c1c(O[C@H]2CCCC[C@H]2C)cc(CCc2ccccc2)[nH]c1=O (racemic),1310,1290,1390,> 10000,< 18,> 10000,68,136,< 8,189000,87900,–
CCOC(=O)c1c(OC2CCC(C)CC2)cc(Cc2ccccc2)[nH]c1=O (mixture of isomers),32900,–,–,–,–,–,–,–,–,–,–,–
CC(C)c1c(OC2CCCCC2C)cc(CCc2ccccc2)[nH]c1=O (mixture of isomers),10,28800,3180,2760,191,600,7,36,73,114000,201000,–
COc1ccc(Cc2cc(OC3CCCCC3C)c(C(C)C)c(=O)[nH]2)cc1 (mixture of isomers),33,12400,26500,479,< 13,> 10000,6,5,155,132000,74500,–
CC(C)c1c(OC2CCCCC2C)cc(Cc2ccc(F)cc2)[nH]c1=O (mixture of isomers),130,2810,2860,> 10000,< 7,> 10000,23,26,< 6,74500,64600,–
CCOC(=O)c1c(OC2CCCCC2C)cc(CCc2ccccc2)[nH]c1=O (mixture of isomers),> 100000,–,–,–,–,–,–,–,–,–,–,–
CCOC(=O)c1c(OC2CCCCC2Cl)cc(Cc2ccccc2)[nH]c1=O (mixture of isomers),> 100000,–,–,–,–,–,–,–,–,–,–,–
CC(C)c1c(Cc2ccccc2)n(COCc2ccccc2)c(=O)[nH]c1=O,88,–,2990,> 10000,< 6,> 10000,–,22,< 8,65800,–,EC50 [3]: > 10000 nM; EC50 [7]: > 10000 nM; EC50 [10]: 2400 nM; EC50 [11]: > 10000 nM
CC1CCCCC1Oc1cc(Cc2ccccc2)[nH]c(=O)c1I (mixture of isomers),590,–,–,–,–,–,–,–,–,–,–,–
CC(C)c1c(OC2CCCCC2C)cc(Cc2ccccc2)[nH]c1=O (mixture of isomers),410,–,–,–,–,–,–,–,–,–,–,–
CC1CCCCC1Oc1cc(CCc2ccccc2)[nH]c(=O)c1Br (mixture of isomers),650,33400,–,4320,< 8,> 10000,3,92,23,83100,100000,–
Cc1ccc(Cc2cc(OC3CCCCC3C)c(C(C)C)c(=O)[nH]2)cc1 (mixture of isomers),59,18700,1740,> 10000,< 9,> 10000,6,57,< 11,99000,112000,–
